Data reported in ChEMBL document CHEMBL4033697, “Synthesis of methanesulphonamido-benzimidazole derivatives as gastro-sparing antiinflammatory agents with antioxidant effect” (Bioorg Med Chem Lett, 2017).

What was measured:
[1] = Antioxidant activity of the compound in phosphate buffer at pH 6.6 assessed as potassium ferric cyanide ion reducing activity at 25 umol/ml after 20 mins by spectrophotometric method relative to control; type: functional; design: scale not given: the % may be the effect or the level left
Summary of the method: (§1)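 Methanolic sample (1.0–50.0 […], units as printed) mixed with 0.2 M phosphate buffer pH 6.6 and 1% K3Fe(CN)6, 50 °C for 20 min; cooled, 10% TCA added, aliquot diluted with water plus 0.1% FeCl3, 10 min stand. A700 read against a methanol control; triplicate. Reducing power (%) = [(Atest − Acontrol)/Atest] × 100; EC50 derived; ascorbic acid standard.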

Rattus norvegicus [2] = experiment: Anti-inflammatory activity in po dosed rat assessed as reduction in carrageenan-induced paw edema measured after 5 hrs by plethysmographic method; type: functional
Summary of the method: (§2)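 Rats; carrageenan in 0.9% saline injected into paw; compound suspended in 0.5% w/v CMC given orally 30 min after carrageenan, three graded doses per compound. Paw volume by plethysmograph before and at intervals after treatment; values at 5 h. % reduction in edema = (1 − Vt/Vc) × 100 versus carrageenan control; ED50 from the three graded doses; one-way ANOVA.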

[3] = Antioxidant activity of the compound in phosphate buffer at pH 6.6 assessed as potassium ferric cyanide ion reducing activity at 10 umol/ml after 20 mins by spectrophotometric method relative to control; type: functional; design: scale not given: the % may be the effect or the level left; summary of the method: as §1
Rattus norvegicus [4] = experiment: Ulcerogenicity in rat model of carrageenan-induced paw edema assessed as diameter of lesion in gastric wall at 5 mg/kg, po measured after 5 hrs; type: toxicity, organism-based; conditions: in vivo
Summary of the method: (§3)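 After oral dosing in 0.5% CMC in the carrageenan paw model, rats were killed by cervical dislocation. Stomachs were inflated with 2% formalin, immersed 10 min to fix, and opened along the greater curvature. Longest lesion diameters were summed as a total lesion score (mm) per animal and averaged per group. Rofecoxib served as negative control and indomethacin as positive control.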

Rattus norvegicus [5] = experiment: Toxicity in rat model of carrageenan-induced paw edema assessed as behavioral changes at 5 to 75 mg/kg, po measured during compound dosing; type: organism-based; conditions: in vivo
[6] = Antioxidant activity of the compound in phosphate buffer at pH 6.6 assessed as potassium ferric cyanide ion reducing activity at 1 umol/ml after 20 mins by spectrophotometric method relative to control; type: functional; design: scale not given: the % may be the effect or the level left; summary of the method: as §1
[7] = Antioxidant activity of the compound in phosphate buffer at pH 6.6 assessed as potassium ferric cyanide ion reducing activity at 5 umol/ml after 20 mins by spectrophotometric method relative to control; type: functional; design: scale not given: the % may be the effect or the level left; summary of the method: as §1
Rattus norvegicus [8] = experiment: Ulcerogenicity in rat model of carrageenan-induced paw edema assessed as diameter of lesion in gastric wall at 25 mg/kg, po measured after 5 hrs; type: toxicity, organism-based; conditions: in vivo; summary of the method: as §3
Rattus norvegicus [9] = experiment: Ulcerogenicity in rat model of carrageenan-induced paw edema assessed as diameter of lesion in gastric wall at 75 mg/kg, po measured after 5 hrs; type: toxicity, organism-based; conditions: in vivo; summary of the method: as §3
Rattus norvegicus [10] = experiment: Anti-inflammatory activity in rat assessed as reduction in carrageenan-induced paw edema at 5 mg/kg, po measured after 5 hrs by plethysmographic method relative to control; type: functional; design: scale not given: the % may be the effect or the level left; summary of the method: as §2
Rattus norvegicus [11] = experiment: Anti-inflammatory activity in rat assessed as reduction in carrageenan-induced paw edema at 25 mg/kg, po measured after 5 hrs by plethysmographic method relative to control; type: functional; design: scale not given: the % may be the effect or the level left; summary of the method: as §2
[12] = Antioxidant activity of the compound in phosphate buffer at pH 6.6 assessed as potassium ferric cyanide ion reducing activity at 50 umol/ml after 20 mins by spectrophotometric method relative to control; type: functional; design: scale not given: the % may be the effect or the level left; summary of the method: as §1
Rattus norvegicus [13] = experiment: Anti-inflammatory activity in rat assessed as reduction in carrageenan-induced paw edema at 75 mg/kg, po measured after 5 hrs by plethysmographic method relative to control; type: functional; design: scale not given: the % may be the effect or the level left; summary of the method: as §2
[14] = Antioxidant activity of the compound in phosphate buffer at pH 6.6 assessed as potassium ferric cyanide ion reducing activity at 2.5 umol/ml after 20 mins by spectrophotometric method relative to control; type: functional; design: scale not given: the % may be the effect or the level left; summary of the method: as §1
[15] = Antioxidant activity of the compound in phosphate buffer at pH 6.6 assessed as potassium ferric cyanide ion reducing activity after 20 mins by spectrophotometric method; type: functional; summary of the method: as §1
Rattus norvegicus [16] = experiment: Ulcerogenicity in rat model of carrageenan-induced paw edema assessed as diameter of lesion in gastric wall at 40 mg/kg, po measured after 5 hrs; type: toxicity, organism-based; conditions: in vivo; summary of the method: as §3
Rattus norvegicus [17] = experiment: Toxicity in rat model of carrageenan-induced paw edema assessed as behavioral changes at 2.5 to 40 mg/kg, po measured during compound dosing; type: organism-based; conditions: in vivo
Rattus norvegicus [18] = experiment: Anti-inflammatory activity in rat assessed as reduction in carrageenan-induced paw edema at 40 mg/kg, po measured after 5 hrs by plethysmographic method relative to control; type: functional; design: scale not given: the % may be the effect or the level left; summary of the method: as §2
Rattus norvegicus [19] = experiment: Ulcerogenicity in rat model of carrageenan-induced paw edema assessed as diameter of lesion in gastric wall at 10 mg/kg, po measured after 5 hrs; type: toxicity, organism-based; conditions: in vivo; summary of the method: as §3
Rattus norvegicus [20] = experiment: Anti-inflammatory activity in rat assessed as reduction in carrageenan-induced paw edema at 10 mg/kg, po measured after 5 hrs by plethysmographic method relative to control; type: functional; design: scale not given: the % may be the effect or the level left; summary of the method: as §2
Rattus norvegicus [21] = experiment: Anti-inflammatory activity in rat assessed as reduction in carrageenan-induced paw edema at 2.5 mg/kg, po measured after 5 hrs by plethysmographic method relative to control; type: functional; design: scale not given: the % may be the effect or the level left; summary of the method: as §2
Rattus norvegicus [22] = experiment: Ulcerogenicity in rat model of carrageenan-induced paw edema assessed as diameter of lesion in gastric wall at 2.5 mg/kg, po measured after 5 hrs; type: toxicity, organism-based; conditions: in vivo; summary of the method: as §3

Structure (SMILES) | EC50 [15] [mM] | Activity [1] [%] | ED50 (Rattus norvegicus [2]) [mg/kg] | Activity [3] [%] | Activity (Rattus norvegicus [4]) [mm] | Activity (Rattus norvegicus [5]) | Activity [6] [%] | Activity [7] [%] | Activity (Rattus norvegicus [8]) [mm] | Activity (Rattus norvegicus [9]) [mm] | Activity (Rattus norvegicus [10]) [%] | Activity (Rattus norvegicus [11]) [%] | Activity [12] [%] | Activity (Rattus norvegicus [13]) [%] | Activity [14] [%] | other results
CCCCn1c(CCC)nc2cc(N)ccc21 | 18.2 | 55.6 | 5.52 | 44.8 | 0.28 | Non-Toxic | 6.3 | 29.9 | 0.54 | 1.13 | 59.09 | 56.82 | 62.5 | 59.09 | 15.4 | 
CCCCCCn1c(CCC)nc2cc(N)ccc21 | 10.3 | 57.1 | 5.16 | 48 | 0.27 | Non-Toxic | 6 | 34.5 | 0.52 | 1.06 | 33.13 | 49.8 | 65.9 | 69.13 | 12.9 | 
CCCCCn1c(CCC)nc2cc([N+](=O)[O-])ccc21 | > 50 | 20.8 | 4.8 | 10.7 | 0.33 | Non-Toxic | 0.4 | 5.8 | 0.69 | 1.03 | 63.64 | 68.18 | 39.8 | 68.18 | 2.1 | 
CCCCCCn1c(CCC)nc2cc(NS(C)(=O)=O)ccc21 | 5.1 | 69.6 | 2.45 | 66.5 |  |  | 10.6 | 49.7 |  |  |  |  | 75.4 |  | 29.2 | Activity (Rattus norvegicus [16]): 1.02 mm; Activity (Rattus norvegicus [17]): Non-Toxic; Activity (Rattus norvegicus [18]): 97.62%; Activity (Rattus norvegicus [19]): 0.69 mm; Activity (Rattus norvegicus [20]): 86.36%; Activity (Rattus norvegicus [21]): 50.18%; Activity (Rattus norvegicus [22]): 0.2 mm

Continued, in another order:

EC50 [15] [mM] | Structure (SMILES) | Activity [1] [%] | ED50 (Rattus norvegicus [2]) [mg/kg] | Activity [3] [%] | Activity (Rattus norvegicus [4]) [mm] | Activity (Rattus norvegicus [5]) | Activity [6] [%] | Activity [7] [%] | Activity (Rattus norvegicus [8]) [mm] | Activity (Rattus norvegicus [9]) [mm] | Activity (Rattus norvegicus [10]) [%] | Activity (Rattus norvegicus [11]) [%] | Activity [12] [%] | Activity (Rattus norvegicus [13]) [%] | Activity [14] [%] | other results
> 50 | CCCCn1c(CCC)nc2cc([N+](=O)[O-])ccc21 | 29.2 | 4.79 | 16.8 | 0.35 | Non-Toxic | 0.6 | 6.8 | 0.7 | 1.04 | 29.55 | 47.73 | 45.4 | 52.27 | 2.5 | 
> 50 | CCCCCCn1c(CCC)nc2cc([N+](=O)[O-])ccc21 | 30.1 | 3.97 | 17.9 | 0.22 | Non-Toxic | 0.9 | 6.8 | 0.54 | 1.26 | 51.87 | 61.26 | 45.9 | 78.25 | 2.8 | 
3.7 | CCCCCn1c(CCC)nc2cc(NS(C)(=O)=O)ccc21 | 72.8 | 2.55 | 66.5 |  |  | 15.4 | 58 |  |  |  |  | 79.1 |  | 32.7 | Activity (Rattus norvegicus [16]): 1.01 mm; Activity (Rattus norvegicus [17]): Non-Toxic; Activity (Rattus norvegicus [18]): 95.64%; Activity (Rattus norvegicus [19]): 0.5 mm; Activity (Rattus norvegicus [20]): 86.36%; Activity (Rattus norvegicus [21]): 48.18%; Activity (Rattus norvegicus [22]): 0.25 mm
